The values below come from paper PMC4697833 (Bioorganic & medicinal chemistry, 2015).

Read-outs that look alike come from different tables or passages of the source.

Series [1] deals with HL-60 (acute promyelocytic leukemia). In words: Alamar blue cytotoxicity assay, HL-60. Type of series: cell-based, human. The following applies: read-out: Growth inhibitory activity (IC50) HL-60; mean ± S.D. (Alamar Blue is a resazurin reagent that responds to reducing activity.)
For series [2], the system named is CCRF-CEM (acute lymphoblastic leukemia). Briefly: Alamar blue cytotoxicity assay, CCRF-CEM. It counts as cell-based, human. As to conditions: read-out: Growth inhibitory activity (IC50) CCRF-CEM. The method, boiled down: (§1)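 Suspension cells (CCRF-CEM; TEX in IMDM with L-glutamine, 15% FBS, SCF 20 ng/mL, IL-3 2 ng/mL, penicillin/streptomycin) were seeded at 10,000 cells/well 24 h before compound addition. Cultures were kept at 37 °C in humidified 5% CO₂. Viability was read with Alamar blue. IC50 is mean ± S.D. of n ≥ 3 biological replicates.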

Series [3] concerns MCF-7 (breast adenocarcinoma). In words: Alamar blue cytotoxicity assay, MCF-7. Type of series: cell-based, human. The method, boiled down: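 MCF-7 cells were grown in MEM with 10% FBS, bovine insulin 0.01 mg/mL, penicillin and streptomycin at 37 °C in 5% CO₂. They were detached with trypsin-EDTA or TrypLE and seeded at 5,000 cells/well 24 h before dosing. Readout was Alamar blue reduction. IC50 is mean ± S.D. from n ≥ 3 biological replicates.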

The subject of another series is DU-145 (prostate cancer). Briefly: Alamar blue cytotoxicity assay, DU-145. It counts as cell-based, human. The following applies: read-out: Growth inhibitory activity (IC50) DU-145; mean ± S.D.
For series [4], the system named is NCI/ADR-RES (ovarian cancer; adriamycin-resistant). Briefly: Alamar blue cytotoxicity assay, NCI/ADR-RES. Type of series: cell-based, human. The following applies: read-out: Growth inhibitory activity (IC50) NCI/ADR-RES; mean ± S.D. The method, boiled down: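 Adherent NCI/ADR-RES cells were seeded at 5,000 cells/well 24 h prior to compound treatment and kept at 37 °C, 5% CO₂. Growth was measured by Alamar blue. IC50 values are mean ± S.D. over n ≥ 3 biological replicates.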

For series [5] the following is noted: mice, oral dosing 100 mg/kg; cited from earlier work.
The conditions of series [6]: canine, oral dosing 100 mg/kg; cited from earlier work.
The conditions of series [7]: cited from earlier work.
For another series, the system named is mice. As to conditions: continuous oral dosing 100 mg/kg daily for over four weeks; cited from earlier work.
A further series in a line: Measured LogD7.4. Type of series: physicochemical. As to conditions: pH 7.4. The method, boiled down: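 LogD at pH 7.4 was determined experimentally by liquid-liquid distribution chromatography, run by a contract analytical lab. Each value is the average of two measurements. The assay's measurable range is 1–5 log units.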
Series [8] deals with murine AML cell line B117P. Briefly: Murine cytotoxicity assay, B117P. Type of series: cell-based. As to conditions: Mus musculus, read-out: Growth inhibitory activity (IC50) B117P. The method, boiled down: (§2)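 Murine AML lines were used: B117P and B140P from BXH-2 mice, which develop leukemia from an endogenous murine leukemia virus, and their counterparts B117H and B140H. Cells per well were 25,000 (B117P), 28,000 (B117H), 36,000 (B140P) and 44,000 (B140H) in 96-well format. IC50 values are mean ± S.D. from biological triplicate.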

The test system of series [9] is murine AML cell line B117H (cytarabine-resistant). In words: Murine cytotoxicity assay, B117H. It counts as cell-based. The following applies: Mus musculus, read-out: Growth inhibitory activity (IC50) B117H. The method, boiled down:
as §2

For series [10], the system named is murine AML cell line B140P. In words: Murine cytotoxicity assay, B140P. Type of series: cell-based. As to conditions: Mus musculus, read-out: Growth inhibitory activity (IC50) B140P. The method, boiled down: as §2
Series [11] relates to murine AML cell line B140H (cytarabine-resistant). Briefly: Murine cytotoxicity assay, B140H. Type of series: cell-based. The following applies: Mus musculus, read-out: Growth inhibitory activity (IC50) B140H. The method, boiled down:
as §2

Series [12] has as its system TEX cells. Briefly: Alamar blue cytotoxicity assay, TEX. Type of series: cell-based, human. The following applies: Homo sapiens, 48 h, read-out: Growth inhibitory activity (IC50) TEX. The method, boiled down: as §1
The subject of series [13] is total bone marrow cell population. In words: Flow cytometry viability of total bone marrow cells. It counts as cell-based, human. The following applies: 25 µM, 12 h. The method, boiled down:
(§3)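 Cells were plated at 1 × 10⁶ cells/mL with test compound (25 µM) or doxorubicin (0.5 µM) for 12 h (final DMSO 0.03%). Staining was CD34/CD38, then Annexin V/7-AAD, with over 5 × 10⁴ events. Viability is the unstained fraction, mean ± S.D. of n ≥ 3; unpaired t-tests.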
(In general: Flow cytometry measures light scatter and fluorescence of single cells or particles in a stream.)

The test system of series [14] is CD34+CD38− BM cells. In words: Flow cytometry viability of CD34+CD38− bone marrow cells. It counts as cell-based, human. The following applies: 25 µM, 12 h. The method, boiled down: as §3
The next series relates to CD34+CD38− TEX cells. Briefly: Flow cytometry viability of CD34+CD38− TEX cells. It counts as cell-based. As to conditions: Homo sapiens, 12 h, read-out: cell viability of CD34+CD38− TEX cells. The method, boiled down:
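TEX cells at 1 × 10⁶ cells/mL were dosed for 12 h at 37 °C, 20% O₂, 5% CO₂ (final DMSO 0.03% v/v). Test compound was given at 25, 15 or 2.5 µM; the doxorubicin reference at 2.5, 0.5 or 0.05 µM. Cells were stained for CD34/CD38 (10 min, 4 °C), then Annexin V-FITC/7-AAD (10 min, RT, dark). Over 5 × 10⁴ events were collected. Viable cells were double-negative. Values are mean ± S.D. of 3–5 biological replicates; unpaired t-test versus untreated.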

Series [15] deals with TEX cells. In words: Methylcellulose clonal growth assay with TEX cells. The following applies: 2.5 µM; 11 d growth on methylcellulose. Type of series: cell-based, human. The method, boiled down:
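TEX cells were suspended in methylcellulose medium with penicillin (100 I.U./mL) and streptomycin (100 µg/mL) at a final 1.2 × 10⁴ cells/mL, i.e. 6,000 cells/well. Test compound, diluted in TEX medium, or DMSO (0.05%, control) was added. Cells were plated as technical triplicates and grown 11 d at 37 °C, 5% CO₂. Two people counted colonies independently at 10X. Values are the mean of 3 biological replicates ± S.D., with unpaired t-tests against DMSO.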

Series [16] relates to TEX cells. In words: Intracellular ROS induction. Type of series: cell-based, human. The following applies: 100 µM, 30 min. The method, boiled down:
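TEX cells were seeded at 5 × 10⁵ cells/mL and incubated overnight at 37 °C, 5% CO₂. They were then exposed to test compound at 25 or 100 µM, with H₂O₂ 100 µM as positive control. CellROX Green (5 µM final) was added at once, followed by 30 min at 37 °C. Cells were washed twice in FACS buffer and 5 × 10⁴ events recorded. Median fluorescence was normalized to untreated control. Runs were in quadruplicate (H₂O₂ triplicate); mean ± S.D.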

For series [17] the following is noted: mice, oral dosing 40 mg/kg; cited from earlier work.
For series [18] the following is noted: mouse plasma; cited from earlier work.
The subject of a further series is total BM. As to conditions: cited from earlier work.
Series [19] has as its system CD34+CD38− BM cells. As to conditions: 5 µM for 18 hrs; cited from earlier work.

For orientation: Cmax means the peak of the concentration-time curve. For the compound `C/C1=C\CC[C@@]2(C)O[C@@H]2[C@H]2OC(=O)[C@@H](CN(C)C)[C@@H]2CC1.O=C(O)/C=C/C(=O)O` [DMAPT, dimethylamino-parthenolide fumarate], the IC50 in [1] turned out to be 7.1 ± 0.4 µM; in series [2] (mean ± S.D.), 1.9 ± 0.4 µM; in [3] (read-out: Growth inhibitory activity (IC50) MCF-7, mean ± S.D.), 10.4 ± 1.2 µM; in the series with DU-145 (prostate cancer), 8.4 ± 4.5 µM; in series [4] it was 12.3 ± 2.7 µM. In addition, the Cmax in series [5] is 25 µM; in series [6], 61 µM. Further, in [7], the “increase of water solubility versus PTL” value is ~ 1000 fold. Besides, the toxicity to mice result in the series with mice was “no measurable toxicity”.
The term chromatographic logD denotes a lipophilicity value derived from retention on a column. Lower therefore signals lower lipophilicity. A word on the viability: it is the share of living cells, or the viability signal relative to a control. In the case of `C=C1C(=O)O[C@H]2[C@H]1CC/C(C)=C/CC[C@@]1(C)O[C@@H]21` [PTL, Parthenolide], the chromatographic logD in “Measured LogD7.4” stood at 1.79. Moreover, the IC50 in [2] (Homo sapiens, CCRF-CEM) was found to be 4.7 ± 1.6 µM; in series [3] (Homo sapiens, MCF7, read-out: Growth inhibitory activity (IC50) MCF-7) it was 9.7 ± 2.8 µM; in series [8] it was 1.1 ± 0.2 µM; in series [9] it was 4.7 ± 1.6 µM; in series [10] it was 5.8 ± 2.3 µM; in [11], 3.4 ± 1.1 µM. The IC50 in the series with TEX cells [12] amounted to 2.8 ± 0.2 µM. In addition, the “reduction in total BM viability” value in series [13] is given as 48%. Also, in the series with CD34+CD38− BM cells [14], the “toxicity to primitive CD34+CD38− BM cells” value is listed as “no significant toxicity”. Further, in the series with CD34+CD38− TEX cells, the viability at 25 µM is 1 to 10%. Also, the “Colonies (mean number ± S.D.)” value in the series on TEX cells [15] was 2.6 ± 2.7. For the same compound, the “induction of intracellular ROS (MFI normalized to untreated control)” value in the series on TEX cells [16] was 1.6 fold. Moreover, the concentration in serum result in series [17] is on record as “approximately 200 nM”. Also, the “plasma half-life t1/2” value in series [18] is 1.6 h. In the series with total BM (5 µM for 18 hrs), the “toxicity to total BM” value is on record as “non-toxic”. Besides, the “overall BM toxicity” value in the series with total BM (7.5 µM for 18 hrs) was “some overall BM toxicity”. Besides, in the series with CD34+CD38− BM cells [19], the “toxicity to CD34+CD38− BM cells” value is “non-toxic”.
